From ChEMBL document CHEMBL3865800, “Design, synthesis and biological evaluation of 4-anilinoquinazoline derivatives as new c-myc G-quadruplex ligands” (Eur J Med Chem, 2016)
pIC50, pKd: −log10 of the molar value. Calls of active or inactive are those of the source. No cut-off for these calls is given here.

Key:
[1] = Binding affinity to biotinylated double stranded DNA (unknown origin) after 240 secs by SPR assay
Method in brief: (§1)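 SPR: biotinylated Pu22 and biotinylated duplex folded in 50 mM Tris-HCl pH 7.4, 150 mM KCl, 0.005% Tween20, captured (~1000 RU) on separate flow cells with a blank reference; ligand 0.0625–10 μM in running buffer, 240 s association then 240 s dissociation at 25 °C; equilibrium KD derived.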

[2] = Selectivity ratio of Kd for double stranded DNA (unknown origin) to Kd for biotinylated 5'-Pu22-3'-labelled c-myc G-quadruplex DNA
[3] = Cytotoxicity against human HeLa cells assessed as reduction in cell viability after 48 hrs by MTT assay; format: functional, cell-based
[4] = Cytotoxicity against human A549 cells assessed as reduction in cell viability after 48 hrs by MTT assay; format: functional, cell-based; details: A549, 48 h
[5] = Binding affinity to biotinylated 5'-Pu22-3'-labelled c-myc G-quadruplex DNA (unknown origin) after 240 secs by SPR assay; method in brief: as §1
[6] = Cytotoxicity against mouse primary mesangial cells assessed as reduction in cell viability after 48 hrs by MTT assay; format: toxicity
[7] = Cytotoxicity against human Raji cells assessed as reduction in cell viability after 48 hrs by MTT assay; format: functional, cell-based
[8] = Cytotoxicity against human CA46 cells assessed as reduction in cell viability after 48 hrs by MTT assay; format: functional, cell-based; details: CA46, 48 h
[9] = Binding affinity to 5'-FPu22T-3'-labelled c-myc G-quadruplex DNA (unknown origin) assessed as change in melting temperature by FRET assay
Method in brief: (§2)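 Fluorescence melting on real-time PCR instrument; 0.4 μM labelled oligonucleotide (FPu22T or duplex-forming F10T), ligand 2.0 μM, in 10 mM Tris-HCl pH 7.4 with 10 or 60 mM KCl; ex 470/em 530 nm at 1 °C steps over 37–99 °C, 30 s equilibration each; ΔTm = Tm(DNA+ligand) − Tm(DNA).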

[10] = Binding affinity to 5'-FPu22T-3'-labelled c-myc G-quadruplex DNA (unknown origin) assessed as change in melting temperature at 2 uM in presence ds26 DNA of by FRET assay
Method in brief: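 FRET melting of 0.4 μM labelled FPu22T with ligand 2.0 μM, alone or with 10-fold (4 μM), 50-fold (20 μM) or 100-fold (40 μM) excess unlabelled duplex ds26 as competitor; Tris-HCl 10 mM pH 7.4 with 10 or 60 mM KCl; ex 470/em 530 nm read every 1 °C from 37–99 °C, 30 s hold; ΔTm = Tm(DNA+ligand) − Tm(DNA).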

[11] = Binding affinity to F10T duplex DNA (unknown origin) assessed as change in melting temperature by FRET assay; method in brief: as §2

SMILES	pKd [1]	Selectivity ratio [2]	pIC50 [3]	pIC50 [4]	pKd [5]	IC50 at 48 h [6]	pIC50 [7]	pIC50 [8]	ΔTm [9]	Activity [10]	ΔTm [11]
O=C(CCCN1CCCC1)Nc1ccc(Nc2nc(-c3ccccc3NC(=O)CCCN3CCCC3)nc3ccccc23)cc1	< 5.00	> 18.2	4.65	4.57	6.26	> 50 µM	4.50	4.86	12.6 °C	Active	0.8 °C
CCN(CC)CCCNCCC(=O)Nc1ccc(Nc2nc(-c3ccccc3NC(=O)CCNCCCN(CC)CC)nc3ccccc23)cc1	5.21	3.9	< 4.30	< 4.30	5.80	> 50 µM	< 4.30	< 4.30	26.6 °C	Active	3.6 °C
CCN(CC)CCCCC(=O)Nc1ccc(Nc2nc(-c3ccccc3NC(=O)CCCCN(CC)CC)nc3ccccc23)cc1	< 5.00	> 19.2	4.90	< 4.30	6.28	> 50 µM	4.90	5.24	13.1 °C	Active	0.4 °C
Oc1ccccc1-c1nc(Nc2ccc(OCCN3CCOCC3)cc2)c2ccccc2n1									0.7 °C		0.1 °C
CCN(CC)CC(=O)Nc1ccc(Nc2nc(-c3ccc(O)cc3)nc3ccccc23)cc1			4.68	4.57	5.20	12.9 µM	4.89	4.88	7.2 °C		0.7 °C
Oc1ccccc1-c1nc(Nc2ccc(OCCN3CCCCC3)cc2)c2ccccc2n1					< 5.00				1.4 °C		0.2 °C
O=C(CN1CCOCC1)Nc1ccc(Nc2nc(-c3ccccc3NC(=O)CN3CCOCC3)nc3ccccc23)cc1			< 4.30	< 4.30	5.09	> 50 µM	4.92	5.67	0.2 °C		0.2 °C
CCN(CC)CCNCCOc1ccc(Nc2nc(-c3ccccc3O)nc3ccccc23)cc1					< 5.00				0.4 °C		0.2 °C
CCN(CC)CC(=O)Nc1ccc(Nc2nc(-c3ccccc3NC(=O)CN(CC)CC)nc3ccccc23)cc1			4.53	< 4.30	5.40	2.7 µM	5.19	5.50	8.8 °C		0.3 °C
CCN(CC)CCOc1ccc(Nc2nc(-c3ccccc3O)nc3ccccc23)cc1					< 5.00				0.4 °C		0.1 °C
CCN(CC)CCC(=O)Nc1ccc(Nc2nc(-c3ccccc3)nc3ccccc23)cc1			5.08	4.75	< 5.00	6.2 µM	5.07	5.44	4.6 °C		0.2 °C
CCN(CC)CCC(=O)Nc1ccc(Nc2nc(N(CC)CC)nc3ccccc23)cc1	< 5.00	> 6.1	5.20	5.21	5.79	6.4 µM	5.29	4.99	12.2 °C	Active	0.2 °C
CCN(CC)CCC(=O)Nc1ccc(Nc2nc(Cl)nc3ccccc23)cc1			< 4.30	4.34	5.26	> 50 µM	< 4.30	4.50	1 °C		0.1 °C
CCN(CC)CC(=O)Nc1ccc(Nc2nc(N(CC)CC)nc3ccccc23)cc1	< 5.00	> 3	4.68	4.68	5.48	10.2 µM	4.87	5.38	10 °C		0.4 °C
CCN(CC)CCCOc1ccc(Nc2nc(N(CC)CC)nc3ccccc23)cc1			5.64	5.32	5.61	8.1 µM	5.24	4.91	8.2 °C		0.2 °C
CN(C)CCCNCCC(=O)Nc1ccc(C(=O)Nc2cc(Cl)ccc2-c2nc(NCCCN(C)C)c3ccccc3n2)cc1									16.6 °C		0.6 °C
CN1CCN(CCOc2ccc(Nc3nc(-c4ccccc4O)nc4ccccc34)cc2)CC1					< 5.00				0.4 °C		0.1 °C
CCN(CC)CCC(=O)Nc1ccc(Nc2nc(-c3ccccc3N)nc3ccccc23)cc1			5.14	5.04	5.33	5.7 µM	4.84	5.48	5.3 °C		0.1 °C
CN1CCN(CC(=O)Nc2ccc(Nc3nc(-c4ccccc4NC(=O)CN4CCN(C)CC4)nc4ccccc34)cc2)CC1			4.54	4.67	6.21	38.2 µM	4.75	4.91	12.5 °C		0.1 °C
CCN(CC)CCOc1ccc(Nc2nc(N(CC)CC)nc3ccccc23)cc1			4.76	5.30	5.54	9.8 µM	4.69	4.69	7.1 °C		0.4 °C
O=C(CCN1CCOCC1)Nc1ccc(Nc2nc(-c3ccccc3NC(=O)CCN3CCOCC3)nc3ccccc23)cc1			< 4.30	< 4.30	5.88	> 50 µM	< 4.30	< 4.30	4.8 °C		0.3 °C
CCN(CC)CC(=O)Nc1ccc(Nc2nc(Cl)nc3ccccc23)cc1			< 4.30	< 4.30		> 50 µM	< 4.30	4.48	0.1 °C		0.1 °C
Oc1ccccc1-c1nc(Nc2ccc(OCCN3CCCC3)cc2)c2ccccc2n1									1.6 °C		0.2 °C
CCN(CC)CCC(=O)Nc1cc(Cl)ccc1-c1nc(NCCCN(C)C)c2ccccc2n1	5.04	18.7			6.31				11.4 °C		3.7 °C
